# Data taken from PubChem BioAssay AID624204 (Sanford-Burnham Center for Chemical Genomics, 2012).
# The whole screen tested about 360,000 compounds, of which about 770 (0.21%) were called active. Shown is part of a subset that was picked to be rich in actives. Unmarked numbers belong to inactive results.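 How the source made its calls: active means inhibition at least 30% at 10 µM, raw YFP signal under a set limit, fluorescence ratio 0.5 to 1.5; inactive means the rest.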
# Biological target: Sentrin-specific protease 1 (Homo sapiens) (UniProt Q9P0U3)
# Sequence (Q9P0U3 419-644 limits assumed): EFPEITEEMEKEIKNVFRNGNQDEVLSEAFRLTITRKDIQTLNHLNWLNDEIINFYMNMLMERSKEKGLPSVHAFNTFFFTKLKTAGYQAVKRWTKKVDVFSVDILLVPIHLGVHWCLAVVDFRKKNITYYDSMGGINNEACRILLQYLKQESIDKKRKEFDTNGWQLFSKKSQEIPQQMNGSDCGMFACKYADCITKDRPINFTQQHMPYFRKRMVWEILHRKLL
# Test: human SENP1 catalytic domain inhibitors, primary screen, biochemical, FRET, uHTS (AID 624204);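 further: 0% = enzyme with DMSO and 100% = no enzyme wells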
# Conditions: recombinant SENP1 catalytic domain, CyPet-SUMO1-YPet FRET cleavage; at 10 µM; hits give high values
# Procedure, shortened: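 Compound: 10 µM single point, 0.5% DMSO; Test system: hSENP1 catalytic domain, recombinant; Timing: 50 min reaction at room temperature; Technique: FRET, CFP and YFP emission; Control set: no-enzyme wells low, DMSO-plus-enzyme wells high control.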
row,SMILES,inhibition
1,Cc1ccc2c(c1)nnc1nnc(SCC(=O)O)n12,73% (active)
2,Cc1cccc(Nc2nnc(SCC(=O)c3c(N)n(C4CC4)c(=O)[nH]c3=O)s2)c1C,1.61%
3,CN1CCN(/N=C/c2ccc(C#N)cc2)CC1,1.45%
4,O=C(CN1CCN(S(=O)(=O)c2ccc(Br)cc2)CC1)Nc1ccccc1C(=O)c1ccccc1,0.864%
5,CC(C)n1cnc2c(NCc3ccccc3)cc(OCC3CCN(C)CC3)cc21,-28.3%
6,CC(=O)c1cccc(-c2cnc3c(NC=O)cc(-c4ccc(N5CCN(C)CC5)cc4)cn23)c1,28%
7,COc1cccc(/C=N/NC(=O)c2[nH]nc3c2CCc2ccccc2-3)c1O,48.9% (active)
8,Nn1c(Cc2cccc3ccccc23)nnc1SCC(=O)N1CC(=O)Nc2ccccc21,3.32%
9,Clc1cccc(Cc2c(-c3cccc(Cl)c3)nc3ccc(Cl)cn23)c1,18.5%
10,CN1CCN(/N=C/c2ccc(-c3ccc([N+](=O)[O-])cc3)o2)CC1,58.4% (active)
11,N#Cc1ccc(C(c2ccc(C#N)cc2)n2cncn2)cc1,-1.95%
12,O=S(=O)(c1ccc(F)cc1)N1CCN(C(=S)NC2CCCC2)CC1,2.06%
13,CO[C@H]1[C@@H]2C=CO[C@@H](O[C@H]3O[C@@H](CO)[C@H](O)[C@@H](O)[C@@H]3O)[C@@H]2[C@@]2(CO)O[C@@H]12,-2%
14,Cc1ccc(-c2c(N)nc3ncccn23)cc1,-17.5%
15,NC(=O)C1(Nc2ccc([N+](=O)[O-])cc2)CCCC1,-1.76%
16,CCOc1cc(/C=C2\SC(N3CCCCC3)=NC2=O)ccc1O,56.6% (active)
17,C=CC1=C(C(=O)O)N2C(=O)[C@@H](NC(=O)/C(=N/OCC(=O)O)c3csc(N)n3)[C@H]2SC1,56% (active)
18,CCOC(=O)N(C)c1c(CC)nc2c(OCc3ccccc3C(=O)OC)cccn12,0.268%
19,COc1ccccc1C1=CC(=O)C[C@H](c2ccc(F)cc2)C1,3.3%

row,SMILES,inhibition
1,COc1ccc(N2C(=O)CC(N3CCC(C(N)=O)CC3)C2=O)cc1 (configuration not stated),-0.137%
2,CCOC(=O)C1CCN(Cc2ccc(-c3ccccc3)cc2)CC1,-0.00995%
3,CNc1nccc(-c2ccc(Cl)cc2)c1C#N,-1.17%
4,N#Cc1ccc(C(C(=O)NCc2ccccc2)n2c(=O)c(-c3ccco3)nc3ccccc32)cc1 (configuration not stated),-62.9%
5,CCCCn1nnnc1NCc1cc(OC)c(OC)c(OC)c1,1.02%
6,CC(=O)NCC(=O)N1CCC(n2nccc2NC(=O)CCCc2ccccc2)CC1,0.687%
7,Cc1cc(=O)cc(C)n1-c1ccc(Cl)c(Cl)c1,2.24%
8,COc1ccccc1-c1nnc(NC(=O)c2cccc(N3C(=O)CCC3=O)c2)o1,1.37%
9,Cc1ccc(N=C2NC(=O)c3cccc([N+](=O)[O-])c32)cc1,1.42%
10,Cc1oc2c(F)c(F)c(F)c(F)c2c1S(=O)(=O)Nc1cccc(C(F)(F)F)c1,0.0743%
11,NS(=O)(=O)c1ccc(NC(=O)COC(=O)c2c3c(nc4ccccc24)/C(=C\c2ccc4c(c2)OCO4)CCC3)cc1,-24.4%
12,COC(=O)c1ccc(NC(=O)CSc2nncn2-c2cccnc2)cc1,-5.21%
13,O=C(COC(=O)Cn1cnc2ccccc2c1=O)NCC12CC3CC(CC(C3)C1)C2,-2.59%
14,CCOC(=O)C1CCN(C(=O)CN2C(=O)c3cccnc3Oc3ccc(C)cc32)CC1,0.924%
15,O=C(CC1CCCCC1)NCc1ccc(F)cc1,1.88%
16,O=C(Cn1cnc2ccccc21)Nc1ccccc1-c1ccccc1,2.05%
17,O=C(c1ccc(-n2cnnn2)cc1)N1CCN(C(c2ccccc2)c2ccccc2)CC1,0.954%
18,Cc1ccc(NC(=O)[C@H](Cc2ccccc2)NC(=O)CC[C@H]2O[C@@H](n3ccc(=O)[nH]c3=O)[C@H](O)[C@@H]2O)cc1C,1.31%
19,O=C(CN1CCOCC1)Nc1c(-c2ccccc2)c2cc(Br)ccc2[nH]c1=O,-0.407%

row,SMILES,inhibition
1,COC(=O)N/N=C/c1c[n+]([O-])c2ccccc2[n+]1[O-],58.5% (active)
2,COc1ccc(OC)c(C2C3=C(N=c4s/c(=C\c5cccc(O)c5)c(=O)n42)c2ccccc2CC3)c1 (configuration not stated),45.9% (active)
3,COc1ccc2c(c1)c(=O)c(C(=O)c1ccc(Cl)cc1)cn2CC(=O)Nc1ccc(F)cc1,-1.49%
4,O=C(NC1CCCCC1)C1CC(=O)N(CCc2ccccc2)C1 (configuration not stated),1.46%
5,CCOC(=O)c1cc2c(=O)n3ccccc3nc2n(CC(C)C)c1=NC(=O)c1c(-c2c(F)cccc2Cl)noc1C,-28.9%
6,CCOC(=O)C1CCN(c2ncnc3c2c(-c2ccccc2)cn3-c2ccc(C)cc2)CC1,47.1% (active)
7,CCOc1ncccc1C(=O)OCC(=O)Nc1cccc(S(=O)(=O)N2CCCCCC2)c1,2.06%
8,CCOC(=O)CCC(=O)OCC(=O)NC(C)C1CC2CCC1C2 (configuration not stated),2.09%
9,CC(C)(C)OC(=O)C[C@@H]1C/C=C\C[C@@H](CC(=O)N[C@@H](CO)Cc2ccccc2)C(=O)N2CCC[C@H]2COC1=O,1.24%
10,CCC1([N+](=O)[O-])COC(c2ccc(C(C)C)cc2)OC1 (configuration not stated),2.7%
11,CC(C)OC(=O)CC(=O)CC(O)c1cccc([N+](=O)[O-])c1 (configuration not stated),1.31%
12,COc1cc(Br)cc(/C=N/c2ncn[nH]2)c1O,10.2%
13,C[C@H](C(=O)CC(=O)OC(C)(C)C)[C@H](O)c1ccc(C(F)(F)F)cc1,0.388%
14,CCCC(=O)N1CCC(CCC(=O)NC2CC2)CC1,2.3%
15,COc1cccc(COC(=O)C2CCN(S(=O)(=O)c3cccs3)CC2)c1OC,-0.283%
16,C[C@@H]1C[C@@H]2O[C@H]2/C=C\C=C\C(=O)Cc2c(Cl)c(O)cc(O)c2C(=O)O1,-2.26%
17,Cc1ccc(SC(=O)COc2ccc(C)c(C)c2)cc1,4.05%
18,O=C(CC1CCCCC1)Nc1c2c(nn1-c1ccc(F)cc1)CS(=O)(=O)C2,-0.662%
19,O=C(O)c1cc(S(=O)(=O)N2CCCCCC2)c(Cl)cc1Cl,-0.414%
